# Results gathered from unrelated publications.
# Each line is one published result; the experiments were not run side by side.
# RPS6KA6: Ribosomal protein S6 kinase alpha-6 (RPS6KA6, Homo sapiens, UniProt Q9UK32)
# RPS6KA6 C-terminal kinase domain: Ribosomal protein S6 kinase alpha-6, C-terminal kinase domain (RPS6KA6, Homo sapiens, UniProt Q9UK32)
# RPS6KA6 N-terminal kinase domain: Ribosomal protein S6 kinase alpha-6, N-terminal kinase domain (RPS6KA6, Homo sapiens, UniProt Q9UK32)
SMILES,target,test,setting,quantity,result
CN1CC(Oc2cnc(C#N)cc2-c2ccn3nc(NC(=O)C4CC4)cc3c2)C1,RPS6KA6,"enzyme activity, inhibitor",1 µM,inhibition,-4%
C[C@@H]1CCN(c2nccc(-c3cnn4ncccc34)n2)C1,RPS6KA6 C-terminal kinase domain,"binding, competition with immobilised ligand",1 µM,remaining binding,66%
Cn1c2c(Cl)c(Cl)ccc2c2cn[nH]c(=O)c21,RPS6KA6,"thermal stability, DSF",10 µM,ΔTm,2 °C
CN(C)c1ncnc(-c2ccc3nc(Nc4cc(CN5CCN(C(=O)CC(F)(F)F)CC5)ccn4)[nH]c3c2)c1Cl,RPS6KA6 C-terminal kinase domain,"cell-free assay, competition with immobilised ligand",1 µM,remaining binding,81%
CC/C(=N\NC(=O)NCc1cccc(O)c1)c1ccc(O)c(C)c1O,RPS6KA6,"enzyme activity, inhibitor",0.1 µM,inhibition,66.4%
CCN1CCC2(CC1)NC(=O)c1c(c3ccc(Cl)c(Cl)c3n1C)C2C#N (racemic),RPS6KA6,"thermal stability, DSF",10 µM,ΔTm,0 °C
COc1cc2ncnc(Nc3ccc(Oc4ccccc4)c(C)c3C)c2cc1OC,RPS6KA6,"enzyme activity, inhibitor",1 µM,inhibition,19%
CO[C@@H](C)c1c(Nc2ccc([C@H](N(C)C(=O)C3CCS(=O)(=O)CC3)C(F)(F)F)cc2)cnc2cc(Cl)nn12,RPS6KA6 C-terminal kinase domain,"cell-free assay, competition with immobilised ligand",1 µM,remaining binding,91%
O=C1Nc2ccc(Cl)cc2C1=Cc1cc(Cl)c(O)c(Cl)c1,RPS6KA6,cell-free assay,0.5 µM,remaining signal,78.5%
O=C(O)[C@H]1[C@H](Cn2nnc3ccccc3c2=O)CC[C@@H]1C(=O)c1ccc(OCCC2CCOCC2)cc1,RPS6KA6 N-terminal kinase domain,"cell-free assay, competition with immobilised ligand",1 µM,remaining binding,86%
N[C@H]1CCN(c2nccc(-c3cnn4ncccc34)n2)C1,RPS6KA6 N-terminal kinase domain,"binding, competition with immobilised ligand",1 µM,remaining binding,100%
O=C(Nc1cnn(-c2csc(C(=O)NC3COC3)c2)c1)Nc1ccccc1Cl,RPS6KA6,"enzyme activity, inhibitor",5 µM,remaining activity,107%
CS(=O)(=O)N1CCCC(NC(=O)[C@H](CCC2CCCCC2)NC(=O)c2ccc(CNC(=O)c3cnc4ccccn34)cc2)C1 (some centres unmarked),RPS6KA6 N-terminal kinase domain,"cell-free assay, competition with immobilised ligand",0.1 µM,remaining binding,97%
CCCS(=O)(=O)Nc1ccc(F)c(C(=O)c2c[nH]c3ncc(-c4ccc(Cl)cc4)cc23)c1F,RPS6KA6,"enzyme activity, inhibitor",1 µM,inhibition,< 10%
N#CCCc1ccc2c(c1)-c1[nH]c3ccc([N+](=O)[O-])cc3c1CC(=O)N2,RPS6KA6,cell-free assay,0.5 µM,remaining signal,13.4%
Cc1ccc(C(=O)NCc2ccsc2)cc1C#Cc1cn(C(C)C)c2ncnc(N)c12,RPS6KA6,"enzyme activity, inhibitor",1 µM,activity vs control,71%
CS(=O)(=O)NCC[C@H](NC(=O)c1cncc2c1cnn2-c1ccc(F)cc1)c1ccnc(S(C)(=O)=O)c1,RPS6KA6 N-terminal kinase domain,"cell-free assay, competition with immobilised ligand",1 µM,remaining binding,99%
CN(CCCC(F)(F)F)c1nccc(-c2cnn3ncccc23)n1,RPS6KA6 C-terminal kinase domain,"binding, competition with immobilised ligand",1 µM,remaining binding,100%
Cc1nc(Cc2cccc(C(F)(F)F)c2)sc1-c1ccc(C(N)=O)nc1,RPS6KA6 N-terminal kinase domain,"cell-free assay, competition with immobilised ligand",1 µM,remaining binding,91%
COc1ccc(COc2ccc(Cc3cnc(N)nc3N)cc2OC)cc1,RPS6KA6,cell-free assay,0.5 µM,remaining signal,101%
